Test results: ChEMBL document CHEMBL1811869, “Tigliane-type diterpenoid glycosides from Euphorbia fischeriana” (J Nat Prod, 2011)

Experiments:
[1] = Cytotoxicity against human C8166 cells by MTT assay; type: cell-based
In short: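 C8166 cell viability read by MTT method, with CC50 derived.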

[2] = Therapeutic index, ratio of CC50 for C8166 cells to EC50 for Human immunodeficiency virus 1; type: cell-based; details: read-out: Ratio CC50/EC50
[3] = system: Human immunodeficiency virus 1; test: Antiviral activity against Human immunodeficiency virus 1 infected in human C8166 cells assessed as inhibition of virus-induced cytopathic effect; type: functional, organism-based; details: Human immunodeficiency virus 1, C8166
In short: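 HIV-1 cytopathic-effect inhibition assay in C8166 cells, with EC50 derived. Zidovudine (AZT) run as the positive-control drug.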

For CC(=O)O[C@@]12[C@H](O)[C@@H](C)[C@@]3(O)[C@@H](C=C(CO[C@@H]4O[C@H](CO)[C@@H](O)[C@H](O)[C@H]4O)C[C@]4(O)C(=O)C(C)=C[C@@H]34)[C@@H]1C2(C)C [FISCHEROSIDES C], the CC50 [1] was > 350 nM, the selectivity ratio [2] was > 17.5 and the EC50 [3] was 20 nM.

For CC(=O)OCC1=C[C@H]2[C@@H]3C(C)(C)[C@]3(OC(C)=O)C[C@@H](C)[C@]2(O)[C@@H]2C=C(C)C(=O)[C@@]2(O)C1, the CC50 [1] was 110 nM, the selectivity ratio [2] was > 367 and the EC50 [3] was 0.3 nM.

With Cc1cn([C@H]2C[C@H](N=[N+]=[N-])[C@@H](CO)O2)c(=O)[nH]c1=O [ZIDOVUDINE] the CC50 [1] was 4070 nM and the selectivity ratio [2] was 1.02e+06.

For CC(=O)O[C@@]12C[C@@H](C)[C@@]3(O)[C@@H](C=C(CO)C[C@]4(O)C(=O)C(C)=C[C@@H]34)[C@@H]1C2(C)C [PROSTRATIN], the CC50 [1] was > 510 nM, the selectivity ratio [2] was > 8500 and the EC50 [3] was 0.06 nM.

For CC(=O)O[C@@]12C[C@@H](C)[C@@]3(O)[C@@H](C=C(CO[C@@H]4O[C@H](CO)[C@@H](O)[C@H](O)[C@H]4O)C[C@]4(O)C(=O)C(C)=C[C@@H]34)[C@@H]1C2(C)C [FISCHEROSIDES A], the CC50 [1] was > 360 nM, the selectivity ratio [2] was > 2.12 and the EC50 [3] was 170 nM.

With CC(=O)O[C@@]12C[C@@H](C)[C@@]3(O)[C@@H](C=C(CO[C@@H]4O[C@H](COC(=O)c5cc(O)c(O)c(O)c5)[C@@H](O)[C@H](O)[C@H]4O)C[C@]4(O)C(=O)C(C)=C[C@@H]34)[C@@H]1C2(C)C [FISCHEROSIDES B] the CC50 [1] was > 280 nM, the selectivity ratio [2] was > 4 and the EC50 [3] was 70 nM.
